In ChEMBL document CHEMBL4017460, “A Tobramycin Vector Enhances Synergy and Efficacy of Efflux Pump Inhibitors against Multidrug-Resistant Gram-Negative Bacteria” (J Med Chem, 2017):
Converted amounts (≈) assume the structure as drawn. The source made the active and inactive calls. The calls are words filed in the database; no cut-off is given here.

Assays:
[1] = tested on: Pseudomonas aeruginosa PAO1; assay: Inhibition of RND efflux pump in Pseudomonas aeruginosa PAO1 assessed as potentiation of minocycline-induced antibacterial activity at 8 ug/ml after 18 to 24 hrs by checker board assay
Summary of the method: (§1)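 Checkerboard in MHB: antibiotic 2-fold diluted along one axis, test agent 2-fold diluted along the other. Overnight culture standardized to 0.5 McFarland in saline, diluted 1:50 in MHB, added to wells, incubated 37 °C for 18 h. MIC is the lowest concentration with no growth. FIC = MIC in combination / MIC alone; FIC index = sum of both FICs.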

Pseudomonas aeruginosa [2] = assay: Antibacterial activity against Pseudomonas aeruginosa PAO1 assessed as ratio of MIC after 25 serial passages at sub-MIC to MIC after 1 passage by microbroth dilution assay; format: functional
Pseudomonas aeruginosa [3] = assay: Antibacterial activity against Pseudomonas aeruginosa PAO1 after 18 to 24 hrs by microbroth dilution assay; format: functional; summary of the method: as §1
[4] = tested on: Pseudomonas aeruginosa PAO1; assay: Inhibition of RND efflux pump in Pseudomonas aeruginosa PAO1 assessed as potentiation of minocycline-induced antibacterial activity by measuring minocycline MIC at 8 ug/ml after 18 to 24 hrs by microbroth dilution assay (reference value: 8 ug/ml)
Summary of the method: (§2)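 Absolute minocycline MIC taken from checkerboard broth dilution with a fixed 8 μg/mL adjuvant. Inoculum was a 0.5 McFarland saline suspension diluted 1:50 in MHB, incubated 37 °C for 18 h. MIC is the lowest concentration with no growth.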

Pseudomonas aeruginosa [5] = assay: Induction of cytoplasmic membrane depolarization in Pseudomonas aeruginosa PAO1 at 16 ug/ml by DiSC3(5) dye based fluorescence assay; format: functional
Summary of the method: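 Cytoplasmic membrane depolarization in P. aeruginosa PAO1, monitored by DiSC3(5) fluorescence across a range of compound concentrations. Colistin served as positive control.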

Pseudomonas aeruginosa [6] = assay: Induction of outer membrane permeabilization in Pseudomonas aeruginosa PAO1 assessed as increase in tetracycline uptake at 29 ug/ml measured at 1 min interval for 30 mins by fluorescence assay; format: functional
Summary of the method: (§3)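 Tetracycline uptake assay in P. aeruginosa PAO1: enhancement of tetracycline fluorescence as it enters cells, monitored with compound present at several concentrations.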

Enterobacter cloacae [7] = assay: Inhibition of RND efflux pump in Enterobacter cloacae isolate 117029 assessed as potentiation of minocycline-induced antibacterial activity at 8 ug/ml after 18 to 24 hrs by microbroth dilution assay; summary of the method: as §1
[8] = tested on: Pseudomonas aeruginosa PAO1; assay: Inhibition of RND efflux pump in Pseudomonas aeruginosa PAO1 assessed as increase in tetracycline uptake up to 8.2 ug/ml measured at 1 min interval for 30 mins by fluorescence assay; summary of the method: as §3
Enterobacter cloacae [9] = assay: Inhibition of RND efflux pump in Enterobacter cloacae isolate 117029 assessed as potentiation of minocycline-induced antibacterial activity by measuring minocycline MIC at 8 ug/ml after 18 to 24 hrs by microbroth dilution assay (reference value: 128 to 256 ug/ml); summary of the method: as §2
Klebsiella pneumoniae [10] = assay: Inhibition of RND efflux pump in Klebsiella pneumoniae isolate 116381 assessed as potentiation of minocycline-induced antibacterial activity by measuring minocycline MIC at 8 ug/ml after 18 to 24 hrs by microbroth dilution assay (reference value: 128 ug/ml); summary of the method: as §2
Pseudomonas aeruginosa [11] = assay: (§4) Inhibition of RND efflux pump in XDR Pseudomonas aeruginosa isolate P262-101856 infected in Galleria mellonella assessed as potentiation of minocycline-induced antibacterial activity by measuring larval death rate at 75 mg/kg co-treated with 75 mg/kg minocycline measured after 24 hrs relative to control; format: organism-based; design: scale not given: the % may be the effect or the level left
Summary of the method: (§5)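 G. mellonella larvae infected with 1.0 × 10^5/mL CFU of XDR P. aeruginosa 101856. A single-dose injection of agent, alone or with minocycline, given 2 h post-infection. Survival scored up to 24 h. 15 larvae per experiment from different batches, two experiments per dosage (n = 30). Significance 0 vs 24 h at P ≤ 0.05.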

Enterobacter cloacae [12] = assay: Antibacterial activity against Enterobacter cloacae isolate 117029 after 18 to 24 hrs by microbroth dilution assay; format: functional; summary of the method: as §1
Klebsiella pneumoniae [13] = assay: Antibacterial activity against Klebsiella pneumoniae isolate 116381 after 18 to 24 hrs by microbroth dilution assay; format: functional; summary of the method: as §1
Klebsiella pneumoniae [14] = assay: Inhibition of RND efflux pump in Klebsiella pneumoniae isolate 116381 assessed as potentiation of minocycline-induced antibacterial activity at 8 ug/ml after 18 to 24 hrs by microbroth dilution assay; summary of the method: as §1
Pseudomonas aeruginosa [15] = assay: as §4, with “survival” for “death”; format: organism-based; summary of the method: as §5
[16] = tested on: Pseudomonas aeruginosa PAO1; assay: Inhibition of RND efflux pump in Pseudomonas aeruginosa PAO1 assessed as increase in tetracycline uptake up to 5.7 ug/ml measured at 1 min interval for 30 mins by fluorescence assay
Pseudomonas aeruginosa [17] = assay: Antibacterial activity against XDR Pseudomonas aeruginosa isolate P262-101856 infected in Galleria mellonella assessed as protection against bacterial infection by measuring larval death at 75 mg/kg up to 24 hrs relative to control; format: functional; summary of the method: as §5
[18] = tested on: Pseudomonas aeruginosa PAO1; assay: Inhibition of RND efflux pump in Pseudomonas aeruginosa PAO1 assessed as increase in tetracycline uptake at 13.6 ug/ml measured at 1 min interval for 30 mins by fluorescence assay; summary of the method: as §3
[19] = Toxicity in Galleria mellonella assessed as death at 100 mg/kg after 24 hrs relative to control; format: organism-based; settings: in vivo, read-out: Activity
[20] = tested on: Pseudomonas aeruginosa PAO1; assay: Inhibition of RND efflux pump in Pseudomonas aeruginosa PAO1 assessed as potentiation of minocycline-induced antibacterial activity by measuring fold reduction in minocycline MIC at 8 ug/ml after 18 to 24 hrs by microbroth dilution assay relative to minocycline alone; summary of the method: as §2
[21] = tested on: Pseudomonas aeruginosa PAO1; assay: Inhibition of RND efflux pump in Pseudomonas aeruginosa PAO1 assessed as potentiation of minocycline-induced antibacterial activity by measuring ratio of minocycline MIC after 25 serial passages to minocycline MIC at sub-MIC after 18 to 24 hrs by microbroth dilution assay
Pseudomonas aeruginosa [22] = assay: Induction of membrane destabilization in Pseudomonas aeruginosa PAO1 assessed as increase in tetracycline uptake at 5 ug/ml measured at 1 min interval for 30 mins by fluorescence assay; format: functional

Work on NC[C@H]1O[C@H](O[C@H]2[C@H](O)[C@@H](O[C@H]3O[C@H](CO)[C@@H](O)[C@H](N)[C@H]3O)[C@H](N)C[C@@H]2N)[C@H](N)C[C@@H]1O [TOBRAMYCIN] yielded a fractional inhibitory concentration index (FICI) [1] of 1.06, a Ratio (Pseudomonas aeruginosa [2]) of 256 and an MIC (Pseudomonas aeruginosa [3]) of 0.25 µg/mL (≈ 0.535 µM).

With Cl.Cl.Cl.Cl.Cl.Cl.Cl.NC[C@H]1O[C@H](O[C@H]2[C@H](OCCCCN3CCN(Cc4cccc5ccccc45)CC3)[C@@H](O[C@H]3O[C@H](CO)[C@@H](O)[C@H](N)[C@H]3O)[C@H](N)C[C@@H]2N)[C@H](N)C[C@@H]1O the fractional inhibitory concentration index (FICI) [1] was 0.25 to 0.5, the MIC [4] was 4 µg/mL and the MIC (Pseudomonas aeruginosa [3]) was 512 µg/mL.

For COLISTIN, the fractional inhibitory concentration index (FICI) [1] was 0.5, the Activity (Pseudomonas aeruginosa [5]) was “Active” and the Activity (Pseudomonas aeruginosa [6]) was “Active”. For the same compound, the Ratio (Pseudomonas aeruginosa [2]) was > 1024.

With Fc1ccc([C@@H]2CCNC[C@H]2COc2ccc3c(c2)OCO3)cc1 [PAROXETINE] the fractional inhibitory concentration index (FICI) [1] was 1.02, the fractional inhibitory concentration index (FICI) (Enterobacter cloacae [7]) was 0.5 and the inhibition [8] was “inactive”. It also gave an MIC [4] of 8 µg/mL, an MIC (Enterobacter cloacae [9]) of 64 µg/mL and an MIC (Klebsiella pneumoniae [10]) of 128 µg/mL. It also gave an Activity (Pseudomonas aeruginosa [11]) of 100%, an MIC (Pseudomonas aeruginosa [3]) of 512 µg/mL (≈ 1550 µM) and an MIC (Enterobacter cloacae [12]) of 64 µg/mL (≈ 194 µM). The MIC (Klebsiella pneumoniae [13]) was 128 µg/mL (≈ 389 µM) and the fractional inhibitory concentration index (FICI) (Klebsiella pneumoniae [14]) was 0.63.

In the case of c1ccc2c(CN3CCNCC3)cccc2c1, the Survival (Pseudomonas aeruginosa [15]) is reported as 0%, the inhibition [16] is reported as “inactive” and the fractional inhibitory concentration index (FICI) [1] is reported as 1.02. For the same compound, the fractional inhibitory concentration index (FICI) (Enterobacter cloacae [7]) was > 0.5, the Activity (Pseudomonas aeruginosa [17]) was 100% and the MIC [4] was 8 µg/mL. The MIC (Enterobacter cloacae [9]) was 128 µg/mL, the MIC (Klebsiella pneumoniae [10]) was 128 µg/mL and the Activity (Pseudomonas aeruginosa [11]) was 100%. For the same compound, the MIC (Pseudomonas aeruginosa [3]) was 512 µg/mL (≈ 2260 µM), the MIC (Enterobacter cloacae [12]) was > 512 µg/mL and the MIC (Klebsiella pneumoniae [13]) was > 512 µg/mL. For the same compound, the fractional inhibitory concentration index (FICI) (Klebsiella pneumoniae [14]) was 0.25 to 0.38.

With NC[C@H]1O[C@H](O[C@H]2[C@H](OCCCCCCCCCCN3CCN(Cc4cccc5ccccc45)CC3)[C@@H](O[C@H]3O[C@H](CO)[C@@H](O)[C@H](N)[C@H]3O)[C@H](N)C[C@@H]2N)[C@H](N)C[C@@H]1O.O=C(O)C(F)(F)F.O=C(O)C(F)(F)F.O=C(O)C(F)(F)F.O=C(O)C(F)(F)F.O=C(O)C(F)(F)F.O=C(O)C(F)(F)F.O=C(O)C(F)(F)F the fractional inhibitory concentration index (FICI) [1] was 0.125 to 0.14, the MIC [4] was 1 µg/mL and the MIC (Pseudomonas aeruginosa [3]) was > 512 µg/mL.

For NC[C@@H]1CN[C@@H](C(=O)N[C@H](CCc2ccccc2)C(=O)Nc2ccc3ccccc3c2)C1, the inhibition [18] was “Active”, the mortality at 24 h [19] was 80% and the fold change (FC) [20] was 8. It also gave a fractional inhibitory concentration index (FICI) [1] of 0.13, a fractional inhibitory concentration index (FICI) (Enterobacter cloacae [7]) of 0.13 and an MIC [4] of 1 µg/mL. It also gave an MIC (Enterobacter cloacae [9]) of 8 µg/mL, a Ratio [21] of 4 and an MIC (Klebsiella pneumoniae [10]) of 4 µg/mL. For the same compound, the MIC (Pseudomonas aeruginosa [3]) was 256 µg/mL (≈ 595 µM), the MIC (Enterobacter cloacae [12]) was 64 µg/mL (≈ 149 µM) and the MIC (Klebsiella pneumoniae [13]) was 256 µg/mL (≈ 595 µM). It also gave a fractional inhibitory concentration index (FICI) (Klebsiella pneumoniae [14]) of 0.06.

Work on Cl.Cl.Cl.Cl.Cl.Cl.Cl.NC[C@H]1O[C@H](O[C@H]2[C@H](OCCN3CCN(Cc4cccc5ccccc45)CC3)[C@@H](O[C@H]3O[C@H](CO)[C@@H](O)[C@H](N)[C@H]3O)[C@H](N)C[C@@H]2N)[C@H](N)C[C@@H]1O yielded a fractional inhibitory concentration index (FICI) [1] of 0.53, an MIC [4] of 4 µg/mL and an MIC (Pseudomonas aeruginosa [3]) of 128 µg/mL.

In the case of N#CC(C#N)=NNc1cccc(Cl)c1, the Activity (Pseudomonas aeruginosa [22]) is reported as “Active”.

In the case of Cl.Cl.Cl.Cl.Cl.Cl.Cl.NC[C@H]1O[C@H](O[C@H]2[C@H](OCCCCCCCCN3CCN(Cc4cccc5ccccc45)CC3)[C@@H](O[C@H]3O[C@H](CO)[C@@H](O)[C@H](N)[C@H]3O)[C@H](N)C[C@@H]2N)[C@H](N)C[C@@H]1O, the fractional inhibitory concentration index (FICI) [1] is reported as 0.125 to 0.25, the MIC [4] is reported as 2 µg/mL and the MIC (Pseudomonas aeruginosa [3]) is reported as > 512 µg/mL.

For Cetrimonium bromide, the fractional inhibitory concentration index (FICI) [1] was 0.75.

CN(C)c1ccc(O)c2c1C[C@H]1C[C@H]3[C@H](N(C)C)C(O)=C(C(N)=O)C(=O)[C@@]3(O)C(O)=C1C2=O [MINOCYCLINE] gave an Activity (Pseudomonas aeruginosa [17]) of 100% and a Ratio (Pseudomonas aeruginosa [2]) of 16.

With Cl.Cl.Cl.Cl.Cl.Cl.Cl.NC[C@H]1O[C@H](O[C@H]2[C@H](OCCCCCCN3CCN(Cc4cccc5ccccc45)CC3)[C@@H](O[C@H]3O[C@H](CO)[C@@H](O)[C@H](N)[C@H]3O)[C@H](N)C[C@@H]2N)[C@H](N)C[C@@H]1O the fractional inhibitory concentration index (FICI) [1] was 0.25 to 0.5, the MIC [4] was 4 µg/mL and the MIC (Pseudomonas aeruginosa [3]) was > 512 µg/mL.
